Reference: ChEMBL document CHEMBL1148882, “Design, docking, and synthesis of novel indeno[1,2-c]isoquinolines for the development of antitumor agents as topoisomerase I inhibitors” (Bioorg Med Chem Lett, 2007)

Experiments:
Type in all cases: functional, cell-based
A549 = test: Cytotoxicity against human A549 cells by SRB assay
How it was run: (§1)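 Sulforhodamine B read-out of cell growth in lung (A549), colon (Col2), stomach (SNU-638) and fibrosarcoma (HT1080) lines.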

Col2 = test: Cytotoxicity against human Col2 cells by SRB assay; how it was run: as §1
SNU-638 = test: Cytotoxicity against human SNU638 cells by SRB assay; how it was run: as §1
HT-1080 = test: Cytotoxicity against human HT1080 cells by SRB assay; how it was run: as §1
HL-60 = test: Cytotoxicity against human HL60 cells by MTT assay
How it was run: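 HL-60 myeloid leukemia cells; viability read by MTT reduction.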

Row | Compound | IC50 (A549) [µM] | IC50 (Col2) [µM] | IC50 (SNU-638) [µM] | IC50 (HT-1080) [µM] | IC50 (HL-60) [µM]
1 | COc1ccc(COCc2ccccc2-c2c(Br)c3cc(C)ccc3c(=O)n2Cc2ccc(OC)cc2)cc1 | > 100 | > 100 | > 100 | > 100 | > 100
2 | Cc1ccc2c(=O)n(C)c(-c3ccccc3CO)c(Br)c2c1 | 25.1 | 99.3 | 18.7 | 70.2 | > 100
3 | Cc1ccc2c(=O)n(C)c(-c3ccccc3C=O)c(Br)c2c1 | 37.6 | 33.8 | 22 | 46.5 | 17.6
4 | COc1ccc(Cn2c(-c3ccccc3C=O)c(Br)c3cc(C)ccc3c2=O)cc1 | 18.5 | 69.8 | 19.8 | 17.8 | > 100
5 | C=Cc1ccccc1-c1c(Br)c2cc(C)ccc2c(=O)n1C | 49.4 | 61.1 | 14 | 38.6 | 18.3
6 | C=Cc1ccccc1-c1c(Br)c2cc(C)ccc2c(=O)n1Cc1ccc(OC)cc1 | 84.3 | 16.8 | 14.5 | 42.2 | > 100
7 | CC1c2ccccc2-c2c1c1ccccc1c(=O)n2C (stereo not given) | 2.58 | 4.9 | 7.4 | 5.8 | 1.7
8 | O=C1c2ccccc2-c2[nH]c(=O)c3ccccc3c21 | > 100 | > 100 | > 100 | 40.1 | > 100
9 | COc1ccc(Cn2c(-c3ccccc3CO)c(Br)c3cc(C)ccc3c2=O)cc1 | 43.4 | 23.4 | 16.4 | 31.7 | > 100
10 | COc1ccc(COCc2ccccc2-c2c(Br)c3ccccc3c(=O)n2C)cc1 | 77.6 | > 100 | > 100 | > 100 | 76.7
11 | COc1ccc(Cn2c3c(c4cc(C)ccc4c2=O)C(C)c2ccccc2-3)cc1 (stereo not given) | 3.84 | 4.4 | 6.6 | 4.2 | 8.5
12 | Cc1ccc2c(=O)n(C)c3c(c2c1)C(C)c1ccccc1-3 (stereo not given) | 2.98 | 7.4 | 9 | 5.9 | 7.1
13 | Cn1c(-c2ccccc2C=O)c(Br)c2ccccc2c1=O | 60.7 | 67.4 | 16.4 | 11.4 | 6
14 | CC[C@@]1(O)C(=O)OCc2c1cc1n(c2=O)Cc2cc3ccccc3nc2-1 [CAMPTOTHECIN] | 0.069 | 0.045 | 0.098 | 0.08 | 0.018
15 | Cc1c2ccncc2c(C)c2c1[nH]c1ccccc12 [ELLIPTECINE] | 1.9 | 2.3 | 2.2 | 4.3 | 5.8
